Here are results for three compounds from ChEMBL document CHEMBL1124035, “1-Amino-substituted 4-methyl-5H-pyrido[4,3-b]indoles (gamma-carbolines) as tricyclic analogues of ellipticines: a new class of antineoplastic agents” (1988).

The test system of assay [1] is Mus musculus. Briefly: […] in C38 adenocarcinoma cell line when a dose of 50 mg/kg administered intravenously to mice. Conditions: route intravenous. It counts as functional, MC-38. A digest of the protocol: (§1)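 C38 colon adenocarcinoma in hybrid BD F1 mice, 10 per test. A standard 3-mm³ tumour fragment was implanted sc. Drugs were given iv at the stated doses on D1 or on D2 + D9, following the Geran et al. NCI protocol.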

The subject of assay [2] is Mus musculus. Briefly: Antitumor activity against P388 cells at a dose of 80 mg/kg administered intraperitoneally to P388 leukemia model. It counts as functional. Conditions: dose 40 mg/kg; route intraperitoneal; in the assay text read “40 mg/kg” for “80 mg/kg”. Summed up: (§2)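 Mice were inoculated ip with 10^6 P388 leukemia cells at D0, then given a single ip drug dose on D1. Weight change was recorded. T/C % = median survival day of treated / controls × 100; survivors counted at D30; 10 mice per dose group, 20 controls.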

For assay [3], the system named is Mus musculus. The assay can be described thus: Median survival day in P388 cell line when a dose of 40 mg/kg administered intraperitoneally to P388 leukemia model. Format: functional. To be noted: route intraperitoneal. A digest of the protocol: (§3)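 P388 leukaemia in CDF1 hybrid mice, 10 per group. At D0, 10^6 viable cells were inoculated ip, followed by a single ip dose of drug in distilled water on D1. Weight change, median survival day, T/C (treated/control median survival × 100) and survivors at D30 were recorded. Controls were 20 mice.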

The subject of assay [4] is Mus musculus. Briefly: Weight change in g when a dose of 40 mg/kg intravenous administration to L1210 leukemia mice model. Format: functional. Summed up:
(§4)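 Mice received 10^5 L1210 leukemia cells ip at D0, then a single iv drug dose at D1. Read-outs were weight change (g), median survival day, T/C % and survivors at D30.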

For assay [5], the system named is Mus musculus. Briefly: Antitumor activity against C38 adenocarcinoma cells at a dose of 100 mg/kg administered intravenously on D1 to mice; tumor volume at D38 (T/C). To be noted: route intravenous.
Assay [6] has as its system Mus musculus. Briefly: Survivors at day 60 when a dose of 10 mg/kg to B16 melanoma infected mice; 0/10.
Assay [7] has as its system Mus musculus. The assay can be described thus: Survivors at day D30 when a dose of 20 mg/kg administered intravenously to L1210 leukemia mice model; 0/10. To be noted: route intravenous. Format: functional.
For assay [8], the system named is Mus musculus. The assay can be described thus: Survivors at day 60 when a dose of 2.5 mg/kg to B16 melanoma infected mice; 0/10.
Assay [9] concerns Mus musculus. Briefly: […] in C38 adenocarcinoma cell line when a dose of 75 mg/kg administered intravenously to mice. It counts as functional, MC-38. To be noted: route intravenous. A digest of the protocol:
as §1

The subject of assay [10] is Mus musculus. The assay can be described thus: Survivors at day D30 when a dose of 40 mg/kg administered intravenously to L1210 leukemia mice model; 0/10. It counts as functional. To be noted: route intravenous.
Assay [11] relates to Mus musculus. The assay can be described thus: Antitumor activity against P388 leukemia in mice at a dose of 1.5 mg/kg administered intraperitoneally for 5 days. Format: functional. Conditions: route intraperitoneal. A digest of the protocol:
(§5)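 CDF1 hybrid male or female mice, 10 per group, were inoculated ip with 10^6 viable P388 cells on day 0. Drugs in distilled water were given ip (0.1 mL/10 g body weight) daily D1-5. Vehicle, 5-fluorouracil and BD 84 were given the same way. T/C = median survival day of treated / controls × 100; T/C > 128% was significant; cures counted at D60.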

Assay [12] has as its system Mus musculus. The assay can be described thus: Survivors at day 30 when a dose of 100 mg/kg administered intravenously to P388 (iv) to L1210 leukemia mice model. Format: functional.
For assay [13], the system named is Mus musculus. Briefly: […] in C38 adenocarcinoma cell line when a dose of 50 mg/kg administered intravenously in mice. Format: functional, MC-38. To be noted: route intravenous. Summed up:
as §1

For assay [14], the system named is Mus musculus. The assay can be described thus: Survivors at day 60 when a dose of 10 mg/kg to B16 melanoma infected when tested in 10 mice. Format: functional.
Assay [15] relates to Mus musculus. The assay can be described thus: Antitumor activity against L1210 cells at a dose of 20 mg/kg administered intravenously to mice. Format: functional. Conditions: route intravenous. Summed up: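 P388 (10^6 cells) or L1210 (10^5 cells) leukemia was inoculated ip in mice at D0, followed by a single iv drug treatment on D1. Weight change was recorded. T/C % = median survival day of treated / controls × 100; survivors noted at D30; 10-15 mice per group.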

Assay [16] concerns Mus musculus. Briefly: Median survival day of B16 melanoma infected mice, when a dose of 5 mg/kg administered intraperitoneally. Format: functional. Conditions: route intraperitoneal. A digest of the protocol: (§6)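 B16 melanoma in hybrid BD F1 mice. At D0 each mouse was inoculated ip with 0.5 mL of homogenate made from 1 g of tumour in 10 mL of physiological serum. Compounds were given ip daily at the stated doses for 9 days (D1-9), with cis-platinum 0.5 mg/kg under the same schedule as positive control.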

The test system of assay [17] is Mus musculus. Briefly: Weight change in g when a dose of 2.5 mg/kg administered intraperitoneally to B16 melanoma infected mice. Format: functional. Conditions: route intraperitoneal. Summed up: (§7)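 Hybrid BDF1 mice were inoculated ip at D0 with 0.5 mL of B16 melanoma homogenate (1 g tumor in 10 mL physiological serum). Drug was given ip daily on days 1-9, with cis-platinum 0.5 mg/kg as positive control on the same schedule.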

The subject of assay [18] is Mus musculus. The assay can be described thus: Survivors at day 30 when a dose of 20 mg/kg administered to P388 leukemia model when tested in 10 mice. Format: functional. A digest of the protocol:
as §3

Assay [19] relates to Mus musculus. The assay can be described thus: Antitumor activity against P388 cells at a dose of 20 mg/kg administered intraperitoneally to mice. To be noted: route intraperitoneal. Format: functional.
The test system of assay [20] is Mus musculus. The assay can be described thus: Weight change in g when a dose of 20 mg/kg (iv) to L1210 leukemia mice model. It counts as functional. Summed up: as §4
The subject of assay [21] is Mus musculus. The assay can be described thus: Survivors at day 60 when a dose of 10 mg/kg to B16 melanoma infected mice; 4/10. Format: functional.
Assay [22] deals with Mus musculus. The assay can be described thus: Survivors at day 30 when a dose of 40 mg/kg to P388 leukemia model; 0/10. Format: functional.
The subject of assay [23] is Mus musculus. The assay can be described thus: Weight change in g when a dose of 5 mg/kg administered intraperitoneally in B-16 melanoma infected mice. Conditions: route intraperitoneal. It counts as functional. A digest of the protocol: as §7
Assay [24] concerns Mus musculus. The assay can be described thus: Median survival day in B16 melanoma cell line when a dose of 20 mg/kg administered intraperitoneally to mice. Format: functional. Conditions: route intraperitoneal. A digest of the protocol: as §6
For assay [25], the system named is Mus musculus. The assay can be described thus: Weight change in g when a dose of 80 mg/kg administered intraperitoneally to P388 leukemia model. To be noted: route intraperitoneal.
Assay [26] relates to Mus musculus. The assay can be described thus: Median survival day in P388 leukemia model when a dose of 80 mg/kg administered intraperitoneally. Format: functional. To be noted: route intraperitoneal. Summed up:
as §3

Assay [27] relates to Mus musculus. The assay can be described thus: Antitumor activity against P388 cells at a dose of 20 mg/kg administered intraperitoneally P388 Leukemia model. Format: functional. Conditions: route intraperitoneal. Summed up:
as §2

The subject of assay [28] is Mus musculus. The assay can be described thus: Median survival day in B16 melanoma cell line when a dose of 5 mg/kg administered intraperitoneally to mice. It counts as functional. Conditions: route intraperitoneal. A digest of the protocol: as §6
Assay [29] relates to Mus musculus. The assay can be described thus: Antitumor activity against P388 leukemia in mice at a dose of 1.25 mg/kg administered intraperitoneally for 5 days. Format: functional. Conditions: route intraperitoneal. Summed up: as §5
The subject of assay [30] is Mus musculus. Briefly: Survivors at day 60 when a dose of 2.5 mg/kg to B16 melanoma infected mice; 0/10. Format: functional.
For assay [31], the system named is Mus musculus. The assay can be described thus: Median survival day in B16 melanoma cell line when a dose of 10 mg/kg administered intraperitoneally to mice. Format: functional. To be noted: route intraperitoneal. Summed up: as §6
Assay [32] has as its system Mus musculus. The assay can be described thus: Antitumor activity against B16 melanoma cells at a dose of 30 mg/kg administered intraperitoneally to mice. Format: functional. To be noted: route intraperitoneal. A digest of the protocol:
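Hybrid BD F1 mice were inoculated ip at D0 with 0.5 mL of B16 melanoma homogenate (1 g tumor in 10 mL physiological serum). Drugs were given ip daily D1-9. Cisplatin 0.5 mg/kg was the positive control under the same schedule.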

By T/C is commonly meant the ratio of treated to control. For `CCN(CC)CCCNc1ncc(C)c2c1c1cc(O)ccc1n2C`, the figures for the Median tumoral volume in the assay with Mus musculus [1] and with Mus musculus [9] were 1.38 cm*3 and 0.97 cm*3, respectively. In the assay on Mus musculus [2], this compound yielded a T/C of 202%. Also, in the assay with Mus musculus [3], the Median survival day came out at 23. In the assay with Mus musculus [4], this compound returned a Weight change of -0.2 g. In the assay with Mus musculus [5], this compound yielded a Tumor volume of 36%. The Survivors in the assay with Mus musculus [6], in the assay with Mus musculus [7], in the assay with Mus musculus [8] and with Mus musculus [10] was 0 in each case.
As to `Cc1cnc(NCCCN(C)C)c2c3cc(O)ccc3n(C)c12`, the T/C came out at 164% in the assay on Mus musculus [11], 157% with Mus musculus [15] and 164% with Mus musculus [19]. Besides, the Survivors in the assay with Mus musculus [12] worked out at 4; in the assay with Mus musculus [14], 0; with Mus musculus [18], 1. The compound further yielded a Median tumoral volume in the assay on Mus musculus [13] of 0 cm*3. Also, the Median survival day in the assay with Mus musculus [16] was found to be 50. Moreover, the Weight change was 0.1 g in the assay with Mus musculus [17] and -1.1 g in the assay on Mus musculus [20].
Regarding `CCN(CC)CCCNc1[nH]cc(C)c2nc3ccc(O)cc3c1-2`, the Survivors in the assay on Mus musculus [21] was 4; with Mus musculus [22], 0; in the assay with Mus musculus [30], 0. Also, the values for the Weight change in the assay on Mus musculus [23] and in the assay with Mus musculus [25] were -0.1 g and -1.7 g, respectively. The Median survival day is 58 in the assay with Mus musculus [24], 2.3 with Mus musculus [26], 48 in the assay with Mus musculus [28] and 56.25 with Mus musculus [31]. Besides, the T/C in the assay with Mus musculus [27] was found to be 139%; with Mus musculus [29], 153%; in the assay with Mus musculus [32] it was 33%.
